# Source: ChEMBL document CHEMBL1649261, “Pharmacodynamic profile of tigecycline against methicillin-resistant Staphylococcus aureus in an experimental pneumonia model” (Antimicrob Agents Chemother, 2009)
# Key:
# [1] = Protein binding in Staphylococcus aureus-infected BALB/c mouse serum at 12.5 mg/kg, sc administered as single dose; type: ADME, organism-based; set-up: dose 12.5 mg/kg, route subcutaneous; details: read-out: PB (converted)
# How it was run: (§1)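 Ultrafiltration was run in triplicate with 30,000-MW cutoff devices. Drug was diluted into fresh mouse serum to final 1.5, 3, 6 and 15 μg/ml, held at 37°C for 10 min with shaking, and centrifuged at 1,000 × g for 45 min at 10°C. Binding was calculated as (S − SUF)/S × 100 for each concentration, each matched to a dose by its peak serum level.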
# [2] = Half life in BALB/c mouse infected with Staphylococcus aureus at 25 mg/kg, sc administered as single dose; type: ADME, organism-based; set-up: dose 25 mg/kg, route subcutaneous; details: in vivo
# How it was run: (§2)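 Neutropenic BALB/c mice (cyclophosphamide ip 250 and 100 mg/kg, days −4 and −1) with S. aureus pneumonia from oral instillation of 0.05 ml of a 3% mucin suspension received a single 0.2-ml sc dose in normal saline. Serum was taken at 0.25, 0.5, 1, 1.5, 2, 4, 6 and 8 h, six mice per time point. Drug was measured by validated HPLC.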
# [3] = Ratio of fAUC to MIC in hospital-acquired methicillin-resistant Staphylococcus aureus 56-infected BALB/c mouse at […] maximal effective concentration; type: functional
# How it was run: (§3)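 Neutropenic BALB/c mice (cyclophosphamide 250 and 100 mg/kg i.p., 4 and 1 days before infection) were infected by oral inhalation of 0.05 ml inoculum in 3% mucin under isoflurane. Subcutaneous tigecycline (1.56–150 mg/kg/day, single or 2–3 divided doses, saline vehicle) was started 6 h post-infection. At 24 h lungs were homogenized and plated; change in log10 CFU was taken versus 0-h controls.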
# [4] = AUC (0 to 8 hrs) in Staphylococcus aureus-infected BALB/c mouse epithelial lining fluid at 25 mg/kg, sc administered as single dose; type: ADME, organism-based; set-up: time < 8 hr, dose 25 mg/kg, route subcutaneous
# How it was run: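 Infected neutropenic BALB/c mice received a single sc dose in saline. Normal-saline bronchoalveolar lavage was done at 0.25, 1, 4 and 8 h, six mice per time. HPLC drug levels in lavage were converted to epithelial lining fluid concentrations with the serum/BAL urea ratio. AUC0-8 was calculated by the trapezoidal rule, and ELF drug was taken as free drug.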
# Staphylococcus aureus [5] = assay: Antibacterial activity against methicillin-susceptible Staphylococcus aureus ATCC 29213 by microdilution method; type: functional
# How it was run: (§4)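 Tigecycline MIC measured in triplicate by broth microdilution following CLSI guidelines. Isolates were stored at −80°C in skim milk and subcultured twice on blood agar before testing.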
# [6] = Tmax in BALB/c mouse infected with Staphylococcus aureus at 12.5 mg/kg, sc administered as single dose; type: ADME, organism-based; set-up: dose 12.5 mg/kg, route subcutaneous; details: in vivo; how it was run: as §2
# [7] = Half life in BALB/c mouse infected with Staphylococcus aureus at 50 mg/kg, sc administered as single dose; type: ADME, organism-based; set-up: dose 50 mg/kg, route subcutaneous; details: in vivo; how it was run: as §2
# [8] = Ratio of fAUC to MIC in methicillin-susceptible Staphylococcus aureus ATCC 29213-infected BALB/c mouse at 80% maximal effective concentration; type: functional
# How it was run: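 Mice were neutropenic and infected by lung instillation with ATCC 29213, with the MIC set by CLSI broth microdilution in triplicate. Sc treatment started 6 h post-inoculation at 1.56–150 mg/kg/day, given as one, two or three doses. Lung CFU at 24 h were compared with 0-h controls. Change in log10 CFU was fitted against protein-binding-corrected fAUC/MIC with a sigmoid Emax model.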
# [9] = Ratio of fAUC to MIC in community-acquired methicillin-resistant Staphylococcus aureus 156-infected BALB/c mouse at […] maximal effective concentration; type: functional; how it was run: as §3
# [10] = Ratio of fAUC (0 to 8 hrs) in epithelial lining fluid to plasma of Staphylococcus aureus-infected BALB/c mouse at 25 mg/kg, sc administered as single dose; type: ADME, organism-based; set-up: dose 25 mg/kg, route subcutaneous
# How it was run: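 Neutropenic BALB/c mice (cyclophosphamide ip 250 and 100 mg/kg, 4 d and 1 d pre-inoculation) infected orally with S. aureus in 3% mucin. Single 0.2-ml sc dose in normal saline; six mice per time point. Serum sampled 0.25–8 h, BAL at 0.25, 1, 4, 8 h; HPLC; ELF by urea correction. Trapezoidal AUC0-8; serum corrected for ultrafiltration protein binding, BAL drug assumed free.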
# [11] = Ratio of fAUC to MIC in community-acquired methicillin-resistant Staphylococcus aureus 144-infected BALB/c mouse at 80% maximal effective concentration; type: functional; how it was run: as §3
# Staphylococcus aureus [12] = assay: Antibacterial activity against community-acquired methicillin-resistant Staphylococcus aureus 147 by microdilution method; type: functional; how it was run: as §4
# [13] = AUC (0 to 24 hrs) in BALB/c mouse infected with Staphylococcus aureus at 12.5 mg/kg, sc administered as single dose; type: ADME, organism-based; set-up: time < 24 hr, dose 12.5 mg/kg, route subcutaneous; details: plasma; how it was run: as §2
# [14] = Cmax in BALB/c mouse infected with Staphylococcus aureus at 6.25 mg/kg, sc administered as single dose; type: ADME, organism-based; set-up: dose 6.25 mg/kg, route subcutaneous; details: in vivo; how it was run: as §2
# [15] = Tmax in BALB/c mouse infected with Staphylococcus aureus at 25 mg/kg, sc administered as single dose; type: ADME, organism-based; set-up: dose 25 mg/kg, route subcutaneous; details: in vivo; how it was run: as §2
# [16] = Protein binding in Staphylococcus aureus-infected BALB/c mouse serum at 6.25 mg/kg, sc administered as single dose; type: ADME, organism-based; set-up: dose 6.25 mg/kg, route subcutaneous; details: read-out: PB (converted); how it was run: as §1
# [17] = Ratio of fAUC to MIC in hospital-acquired methicillin-resistant Staphylococcus aureus 56-infected BALB/c mouse at 80% maximal effective concentration; type: functional; how it was run: as §3
# Mus musculus = assay: Volume of distribution in BALB/c mouse infected with Staphylococcus aureus at 12.5 mg/kg, sc administered as single dose; type: ADME, organism-based; set-up: dose 12.5 mg/kg, route subcutaneous; details: in vivo; how it was run: as §2
# [18] = Protein binding in Staphylococcus aureus-infected BALB/c mouse serum at 50 mg/kg, sc administered as single dose; type: ADME, organism-based; set-up: dose 50 mg/kg, route subcutaneous; details: read-out: PB (converted); how it was run: as §1
# [19] = Cmax in BALB/c mouse infected with Staphylococcus aureus at 50 mg/kg, sc administered as single dose; type: ADME, organism-based; set-up: dose 50 mg/kg, route subcutaneous; details: in vivo; how it was run: as §2
# [20] = Ratio of fAUC to MIC in community-acquired methicillin-resistant Staphylococcus aureus 147-infected BALB/c mouse at 80% maximal effective concentration; type: functional; how it was run: as §3
# [21] = AUC (0 to 24 hrs) in BALB/c mouse infected with Staphylococcus aureus at 50 mg/kg, sc administered as single dose; type: ADME, organism-based; set-up: time < 24 hr, dose 50 mg/kg, route subcutaneous; details: plasma; how it was run: as §2
# [22] = Ratio of fAUC to MIC in hospital-acquired methicillin-resistant Staphylococcus aureus 152-infected BALB/c mouse at 80% maximal effective concentration; type: functional; how it was run: as §3
# Staphylococcus aureus [23] = assay: Antibacterial activity against hospital-acquired methicillin-resistant Staphylococcus aureus 56 by microdilution method; type: functional; how it was run: as §4
# [24] = Tmax in BALB/c mouse infected with Staphylococcus aureus at 6.25 mg/kg, sc administered as single dose; type: ADME, organism-based; set-up: dose 6.25 mg/kg, route subcutaneous; details: in vivo; how it was run: as §2
# [25] = Cmax in BALB/c mouse infected with Staphylococcus aureus at 12.5 mg/kg, sc administered as single dose; type: ADME, organism-based; set-up: dose 12.5 mg/kg, route subcutaneous; details: in vivo; how it was run: as §2
# [26] = Ratio of fAUC to MIC in community-acquired methicillin-resistant Staphylococcus aureus 144-infected BALB/c mouse at […] maximal effective concentration; type: functional; how it was run: as §3
structure (smiles),measurement,setting,value
CN(C)c1cc(NC(=O)CNC(C)(C)C)c(O)c2c1C[C@H]1C[C@H]3[C@H](N(C)C)C(O)=C(C(N)=O)C(=O)[C@@]3(O)C(O)=C1C2=O [TIGECYCLINE],fraction unbound,[1],0.128
same,half-life,[2],746 min
same,fAUC/MIC,[3],0.38
same,AUC(0-t) at 8 h,[4],20.4 µg·h/mL
same,MIC,Staphylococcus aureus [5],0.25 mg/L
same,Tmax,[6],16.2 min
same,half-life,[7],691 min
same,fAUC/MIC,[8],2.68
same,fAUC/MIC,[9],3.91
same,Kp uu,[10],15.1
same,fAUC/MIC,[11],2.64
same,MIC,Staphylococcus aureus [12],0.25 mg/L
same,AUC(0-t) at 24 h,[13],16.5 µg·h/mL
same,Cmax,[14],1.57 µg/mL
same,Tmax,[15],44.4 min
same,fraction unbound,[16],0.15
same,fAUC/MIC,[17],2.11
same,Vd,Mus musculus,3.62 L/kg
same,fraction unbound,[18],0.041
same,Cmax,[19],15.8 µg/mL
same,fAUC/MIC,[20],3.12
same,AUC(0-t) at 24 h,[21],72.5 µg·h/mL
same,fAUC/MIC,[22],2.48
same,MIC,Staphylococcus aureus [23],0.5 mg/L
same,Tmax,[24],20.4 min
same,Cmax,[25],3.09 µg/mL
same,fAUC/MIC,[26],2.29
